These results are taken from ChEMBL document CHEMBL1132629, “Synthesis and anti-HIV and anti-HBV activities of 2'-fluoro-2', 3'-unsaturated L-nucleosides” (J Med Chem, 1999).

For assay [1], the system named is Human immunodeficiency virus 1. As to the kind of experiment: Evaluated for anti-HIV activity. Type of assay: functional, organism-based. In a few lines: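 Human peripheral blood mononuclear (PBM) cells infected with HIV-1; antiviral potency reported as EC50 (μM); AZT run as positive control.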
The next assay deals with Hepatitis B virus. In words: The EC50 value was measured on hepatitis B virus. Type of assay: functional, organism-based. The procedure, abridged:
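Anti-HBV activity assayed in 2.2.15 cells; EC50 (μM) reported.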

The next assay relates to Vero. As to the kind of experiment: Inhibitory activity was evaluated in Vero cells. Type of assay: functional, cell-based. The following applies: Chlorocebus sabaeus.
For a further assay, the system named is CCRF-CEM. In words: Cytotoxicity was evaluated in CEM cells. The following applies: Homo sapiens.
A further assay has as its system PBMC. As to the kind of experiment: Cytotoxicity was evaluated in human peripheral blood mononuclear (PBM) cells.

The structures appear in SMILES notation.

`Nc1ncnc2c1ncn2[C@H]1O[C@@H](CO)C=C1F`: the EC50 (as a rule, the midpoint of the concentration-response curve) stood at 1.5 µM in assay [1] and 1.7 µM in the assay on Hepatitis B virus. Besides, the IC50 in the assay with Vero, in the assay with CCRF-CEM and in the assay with PBMC was over 100 µM each time.
With `Cc1cn([C@H]2O[C@@H](CO)C=C2F)c(=O)[nH]c1=O`, the values for the EC50 (in assay [1]; in the assay with Hepatitis B virus) were over 100 µM and over 10 µM, respectively. The IC50 with Vero, in the assay on CCRF-CEM and with PBMC was over 100 µM in each case.
On to `OC[C@H]1C=C(F)[C@@H](n2cnc3c(O)ncnc32)O1`, for which the EC50 was 4.7 µM in assay [1] and over 10 µM with Hepatitis B virus. The IC50 in the assay on Vero, with CCRF-CEM and with PBMC was over 100 µM each time.
Regarding `Nc1nc(F)nc2c1ncn2[C@H]1O[C@@H](CO)C=C1F`, the EC50 was 2.2 µM in assay [1] and over 10 µM with Hepatitis B virus. In addition, the IC50 (as a rule, the concentration at which inhibition is half-maximal) with Vero came out at 173 µM; with CCRF-CEM it was 19.5 µM; in the assay with PBMC, 25.8 µM.
`Cc1cn([C@H]2C[C@H](N=[N+]=[N-])[C@@H](CO)O2)c(=O)[nH]c1=O` [ZIDOVUDINE] displayed an EC50 with Hepatitis B virus of over 10 µM. The IC50 in the assay with PBMC is over 100 µM.
Consider `OC[C@H]1C=C(F)[C@H](n2cnc3c(O)ncnc32)O1`, for which the EC50 was over 100 µM in assay [1] and over 10 µM in the assay on Hepatitis B virus. Besides, the IC50 in the assay with Vero, in the assay with CCRF-CEM and in the assay with PBMC was over 100 µM each time.
As to `Nc1nc(Cl)c2ncn([C@H]3O[C@@H](CO)C=C3F)c2n1`, the EC50 is over 100 µM in assay [1] and over 10 µM with Hepatitis B virus. Moreover, the IC50 in the assay with Vero, in the assay with CCRF-CEM and with PBMC was over 100 µM throughout.
Regarding `Nc1nc(Cl)c2ncn([C@@H]3O[C@@H](CO)C=C3F)c2n1`, the EC50 was 14.5 µM in assay [1] and over 10 µM with Hepatitis B virus. Moreover, the IC50 was over 100 µM in the assay on Vero, 28.2 µM in the assay on CCRF-CEM and 26.6 µM in the assay with PBMC.
Regarding `O=c1ccn([C@@H]2O[C@@H](CO)C=C2F)c(=O)[nH]1`, the EC50 in assay [1] is over 100 µM; in the assay on Hepatitis B virus it was over 10 µM. For the same compound, the IC50 in the assay on Vero, in the assay with CCRF-CEM and in the assay on PBMC was over 100 µM in each case.
With `Nc1ccn([C@H]2O[C@@H](CO)C=C2F)c(=O)n1`, the EC50 came out at 0.51 µM in assay [1] and 0.18 µM with Hepatitis B virus. Also, the IC50 with Vero, in the assay with CCRF-CEM and in the assay with PBMC was over 100 µM each time.
In the case of `Nc1nc(=O)n([C@H]2O[C@@H](CO)C=C2F)cc1F`, the EC50 in assay [1] came out at 0.17 µM; with Hepatitis B virus it was 0.225 µM. Also, the IC50 with Vero, with CCRF-CEM and in the assay with PBMC was over 100 µM each time.
Regarding `Nc1nc(O)c2ncn([C@@H]3O[C@@H](CO)C=C3F)c2n1`, the EC50 in assay [1] was 76.9 µM; in the assay on Hepatitis B virus, over 10 µM. Moreover, the IC50 with Vero, with CCRF-CEM and in the assay on PBMC was over 100 µM each time.
Take `Nc1nc(F)nc2c1ncn2[C@@H]1O[C@@H](CO)C=C1F`: the half-maximal effective concentration (EC50) in assay [1] was over 100 µM; in the assay on Hepatitis B virus, over 10 µM. The IC50 with Vero, with CCRF-CEM and in the assay with PBMC was over 100 µM throughout.
Turning to `O=c1ccn([C@H]2O[C@@H](CO)C=C2F)c(=O)[nH]1`, the EC50 was over 100 µM in assay [1] and over 10 µM with Hepatitis B virus. The IC50 with Vero, in the assay with CCRF-CEM and with PBMC was over 100 µM each time.
For `Nc1ncnc2c1ncn2[C@@H]1O[C@@H](CO)C=C1F`, the EC50 in assay [1] was 47.6 µM; in the assay with Hepatitis B virus, over 10 µM. Further, the IC50 in the assay on Vero, in the assay on CCRF-CEM and in the assay on PBMC was over 100 µM each time.
Regarding `Nc1nc(O)c2ncn([C@H]3O[C@@H](CO)C=C3F)c2n1`, the EC50 in assay [1] is over 100 µM; in the assay with Hepatitis B virus, over 10 µM. Moreover, the IC50 in the assay with Vero, in the assay on CCRF-CEM and in the assay with PBMC was over 100 µM each time.
Regarding `Nc1ccn([C@@H]2O[C@@H](CO)C=C2F)c(=O)n1`, the values for the EC50 (in assay [1]; in the assay on Hepatitis B virus) were over 100 µM and over 10 µM, respectively. In addition, the IC50 in the assay on Vero, in the assay on CCRF-CEM and in the assay with PBMC was over 100 µM in each case.
For `Cc1cn([C@@H]2O[C@@H](CO)C=C2F)c(=O)[nH]c1=O`, the EC50 in assay [1] was over 100 µM; with Hepatitis B virus, over 10 µM. Further, the IC50 in the assay on Vero, with CCRF-CEM and with PBMC was over 100 µM each time.
As to `Nc1nc(=O)n([C@@H]2O[C@@H](CO)C=C2F)cc1F`, the EC50 in assay [1] is over 100 µM; in the assay with Hepatitis B virus, over 10 µM. The IC50 with Vero, with CCRF-CEM and with PBMC was over 100 µM throughout.
